Measurements reported in ChEMBL document CHEMBL4834403, “Design and Synthesis of Novel Epigenetic Inhibitors Targeting Histone Deacetylases, DNA Methyltransferase 1, and Lysine Methyltransferase G9a with In Vivo Efficacy in Multiple Myeloma” (J Med Chem, 2021).
The source made the active and inactive calls. The rule behind the calls is not given here.

How the values were obtained:
Histone deacetylase 1 = Histone deacetylase 1 (Homo sapiens, UniProt Q13547); assay: Inhibition of full length human C-terminal His-tagged/C-terminal Flag-tagged HDAC1 using fluorogenic acetylated peptide as substrate incubated for 30 mins by fluorescence plate reader assay
Chain of Histone deacetylase 1 (Q13547 whole entry): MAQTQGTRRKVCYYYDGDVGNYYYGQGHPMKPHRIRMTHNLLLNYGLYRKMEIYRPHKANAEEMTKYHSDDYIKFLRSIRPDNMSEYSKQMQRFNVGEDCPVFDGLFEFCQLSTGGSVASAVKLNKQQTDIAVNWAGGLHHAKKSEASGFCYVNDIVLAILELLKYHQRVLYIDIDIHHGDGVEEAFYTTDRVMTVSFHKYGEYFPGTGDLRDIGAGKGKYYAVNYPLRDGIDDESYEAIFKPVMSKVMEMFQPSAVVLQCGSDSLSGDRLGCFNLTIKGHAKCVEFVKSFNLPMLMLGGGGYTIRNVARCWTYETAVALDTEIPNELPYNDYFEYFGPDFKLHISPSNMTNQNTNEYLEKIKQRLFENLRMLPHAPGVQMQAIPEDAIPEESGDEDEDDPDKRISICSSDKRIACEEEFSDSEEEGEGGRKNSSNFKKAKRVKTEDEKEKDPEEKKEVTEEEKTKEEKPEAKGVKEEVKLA

[1] = biological target: T1, Histone-lysine N-methyltransferase EHMT2 (Homo sapiens) (UniProt Q96KQ7); assay: Inhibition of G9A in human MM1.S cells assessed as decrease in H3K9Me2 levels > 1 uM after 48 hrs by Western blot analysis; assay type: cell-based; settings: dose microM >1, time 48.0 hrs
T1 sequence (whole entry): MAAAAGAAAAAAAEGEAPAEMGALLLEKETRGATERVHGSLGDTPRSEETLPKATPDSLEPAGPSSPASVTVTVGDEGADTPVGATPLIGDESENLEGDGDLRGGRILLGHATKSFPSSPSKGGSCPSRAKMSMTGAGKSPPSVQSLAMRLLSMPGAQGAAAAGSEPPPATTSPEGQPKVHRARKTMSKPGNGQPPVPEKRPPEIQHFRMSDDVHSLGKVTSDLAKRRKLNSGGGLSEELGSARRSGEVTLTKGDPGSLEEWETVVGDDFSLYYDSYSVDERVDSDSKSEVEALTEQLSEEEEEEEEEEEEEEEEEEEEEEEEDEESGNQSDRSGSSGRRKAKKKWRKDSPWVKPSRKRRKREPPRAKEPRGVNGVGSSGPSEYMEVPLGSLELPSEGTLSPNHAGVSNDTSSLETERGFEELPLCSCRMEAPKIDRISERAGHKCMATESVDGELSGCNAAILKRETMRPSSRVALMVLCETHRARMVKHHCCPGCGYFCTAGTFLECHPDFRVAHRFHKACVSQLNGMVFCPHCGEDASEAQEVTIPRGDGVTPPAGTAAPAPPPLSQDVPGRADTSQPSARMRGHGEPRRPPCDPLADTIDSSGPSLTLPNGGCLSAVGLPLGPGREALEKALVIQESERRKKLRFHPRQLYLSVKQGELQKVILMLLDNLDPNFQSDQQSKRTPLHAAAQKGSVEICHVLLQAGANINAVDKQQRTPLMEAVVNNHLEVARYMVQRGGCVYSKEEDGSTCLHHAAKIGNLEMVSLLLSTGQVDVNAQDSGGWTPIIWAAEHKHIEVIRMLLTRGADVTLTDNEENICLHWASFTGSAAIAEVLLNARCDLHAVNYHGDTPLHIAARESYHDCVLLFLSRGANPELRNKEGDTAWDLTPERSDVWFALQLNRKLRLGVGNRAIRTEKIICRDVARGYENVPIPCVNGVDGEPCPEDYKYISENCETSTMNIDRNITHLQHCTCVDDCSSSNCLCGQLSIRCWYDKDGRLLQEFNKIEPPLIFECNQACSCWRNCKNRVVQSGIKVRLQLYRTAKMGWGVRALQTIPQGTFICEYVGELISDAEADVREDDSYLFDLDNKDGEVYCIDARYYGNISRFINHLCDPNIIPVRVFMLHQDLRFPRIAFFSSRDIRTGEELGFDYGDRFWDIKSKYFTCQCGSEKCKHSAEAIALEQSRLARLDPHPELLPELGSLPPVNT
In short: (§1)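 MM1.S cells exposed 48 h across a concentration range. Global H3K9Ac and H3K9me2 read by Western blot; run in duplicate.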

[2] = Antiproliferative activity against human KMS-28BM cells assessed as inhibition of cell proliferation measured up to 72 hrs by CellTiter96 Aqueous one reagent based assay; assay type: functional; settings: time hrs <=72
[3] = biological target: Histone deacetylase (Homo sapiens) (UniProt Q13547+O15379+Q9UBN7+Q92769+Q9UQL6+Q8WUI4+Q9BY41+Q96DB2+P56524+Q9UKV0+Q969S8); assay: Inhibition of HDAC in human MM1.S cells assessed as increase in H3K9Ac at > 1 uM after 48 hrs by Western blot analysis; assay type: cell-based; settings: dose microM >1, time 48.0 hrs; in short: as §1
JJN-3 = assay: Antiproliferative activity against human JJN-3 cells assessed as inhibition of cell proliferation measured up to 72 hrs by CellTiter96 Aqueous one reagent based assay; assay type: functional; settings: JJN-3, 72 h, time hrs <=72
[4] = biological target: Histone deacetylase 3/Nuclear receptor corepressor 2 (HDAC3/NCoR2) (Homo sapiens, UniProt O15379); assay: Inhibition of full length human C-terminal His-tagged HDAC3/human N-terminal GST-agged NCOR2 using fluorogenic acetylated peptide as substrate incubated for 30 mins by fluorescence plate reader assay; assay type: protein-complex assay
Chain of Histone deacetylase 3/Nuclear receptor corepressor 2 (HDAC3/NCoR2) (O15379 whole entry): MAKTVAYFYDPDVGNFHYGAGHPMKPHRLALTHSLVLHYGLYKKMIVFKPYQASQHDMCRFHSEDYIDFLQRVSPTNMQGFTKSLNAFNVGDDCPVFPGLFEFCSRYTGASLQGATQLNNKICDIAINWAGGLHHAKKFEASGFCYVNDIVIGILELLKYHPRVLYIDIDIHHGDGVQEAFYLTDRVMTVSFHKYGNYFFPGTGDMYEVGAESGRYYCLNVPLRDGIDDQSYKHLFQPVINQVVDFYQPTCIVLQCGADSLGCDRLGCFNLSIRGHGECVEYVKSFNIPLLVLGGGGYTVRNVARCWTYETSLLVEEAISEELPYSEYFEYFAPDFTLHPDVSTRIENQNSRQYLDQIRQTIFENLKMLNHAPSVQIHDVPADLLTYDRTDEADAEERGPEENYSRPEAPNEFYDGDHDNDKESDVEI
Chain of Histone deacetylase 3/Nuclear receptor corepressor 2 (HDAC3/NCoR2) (Q9Y618 whole entry, further chain): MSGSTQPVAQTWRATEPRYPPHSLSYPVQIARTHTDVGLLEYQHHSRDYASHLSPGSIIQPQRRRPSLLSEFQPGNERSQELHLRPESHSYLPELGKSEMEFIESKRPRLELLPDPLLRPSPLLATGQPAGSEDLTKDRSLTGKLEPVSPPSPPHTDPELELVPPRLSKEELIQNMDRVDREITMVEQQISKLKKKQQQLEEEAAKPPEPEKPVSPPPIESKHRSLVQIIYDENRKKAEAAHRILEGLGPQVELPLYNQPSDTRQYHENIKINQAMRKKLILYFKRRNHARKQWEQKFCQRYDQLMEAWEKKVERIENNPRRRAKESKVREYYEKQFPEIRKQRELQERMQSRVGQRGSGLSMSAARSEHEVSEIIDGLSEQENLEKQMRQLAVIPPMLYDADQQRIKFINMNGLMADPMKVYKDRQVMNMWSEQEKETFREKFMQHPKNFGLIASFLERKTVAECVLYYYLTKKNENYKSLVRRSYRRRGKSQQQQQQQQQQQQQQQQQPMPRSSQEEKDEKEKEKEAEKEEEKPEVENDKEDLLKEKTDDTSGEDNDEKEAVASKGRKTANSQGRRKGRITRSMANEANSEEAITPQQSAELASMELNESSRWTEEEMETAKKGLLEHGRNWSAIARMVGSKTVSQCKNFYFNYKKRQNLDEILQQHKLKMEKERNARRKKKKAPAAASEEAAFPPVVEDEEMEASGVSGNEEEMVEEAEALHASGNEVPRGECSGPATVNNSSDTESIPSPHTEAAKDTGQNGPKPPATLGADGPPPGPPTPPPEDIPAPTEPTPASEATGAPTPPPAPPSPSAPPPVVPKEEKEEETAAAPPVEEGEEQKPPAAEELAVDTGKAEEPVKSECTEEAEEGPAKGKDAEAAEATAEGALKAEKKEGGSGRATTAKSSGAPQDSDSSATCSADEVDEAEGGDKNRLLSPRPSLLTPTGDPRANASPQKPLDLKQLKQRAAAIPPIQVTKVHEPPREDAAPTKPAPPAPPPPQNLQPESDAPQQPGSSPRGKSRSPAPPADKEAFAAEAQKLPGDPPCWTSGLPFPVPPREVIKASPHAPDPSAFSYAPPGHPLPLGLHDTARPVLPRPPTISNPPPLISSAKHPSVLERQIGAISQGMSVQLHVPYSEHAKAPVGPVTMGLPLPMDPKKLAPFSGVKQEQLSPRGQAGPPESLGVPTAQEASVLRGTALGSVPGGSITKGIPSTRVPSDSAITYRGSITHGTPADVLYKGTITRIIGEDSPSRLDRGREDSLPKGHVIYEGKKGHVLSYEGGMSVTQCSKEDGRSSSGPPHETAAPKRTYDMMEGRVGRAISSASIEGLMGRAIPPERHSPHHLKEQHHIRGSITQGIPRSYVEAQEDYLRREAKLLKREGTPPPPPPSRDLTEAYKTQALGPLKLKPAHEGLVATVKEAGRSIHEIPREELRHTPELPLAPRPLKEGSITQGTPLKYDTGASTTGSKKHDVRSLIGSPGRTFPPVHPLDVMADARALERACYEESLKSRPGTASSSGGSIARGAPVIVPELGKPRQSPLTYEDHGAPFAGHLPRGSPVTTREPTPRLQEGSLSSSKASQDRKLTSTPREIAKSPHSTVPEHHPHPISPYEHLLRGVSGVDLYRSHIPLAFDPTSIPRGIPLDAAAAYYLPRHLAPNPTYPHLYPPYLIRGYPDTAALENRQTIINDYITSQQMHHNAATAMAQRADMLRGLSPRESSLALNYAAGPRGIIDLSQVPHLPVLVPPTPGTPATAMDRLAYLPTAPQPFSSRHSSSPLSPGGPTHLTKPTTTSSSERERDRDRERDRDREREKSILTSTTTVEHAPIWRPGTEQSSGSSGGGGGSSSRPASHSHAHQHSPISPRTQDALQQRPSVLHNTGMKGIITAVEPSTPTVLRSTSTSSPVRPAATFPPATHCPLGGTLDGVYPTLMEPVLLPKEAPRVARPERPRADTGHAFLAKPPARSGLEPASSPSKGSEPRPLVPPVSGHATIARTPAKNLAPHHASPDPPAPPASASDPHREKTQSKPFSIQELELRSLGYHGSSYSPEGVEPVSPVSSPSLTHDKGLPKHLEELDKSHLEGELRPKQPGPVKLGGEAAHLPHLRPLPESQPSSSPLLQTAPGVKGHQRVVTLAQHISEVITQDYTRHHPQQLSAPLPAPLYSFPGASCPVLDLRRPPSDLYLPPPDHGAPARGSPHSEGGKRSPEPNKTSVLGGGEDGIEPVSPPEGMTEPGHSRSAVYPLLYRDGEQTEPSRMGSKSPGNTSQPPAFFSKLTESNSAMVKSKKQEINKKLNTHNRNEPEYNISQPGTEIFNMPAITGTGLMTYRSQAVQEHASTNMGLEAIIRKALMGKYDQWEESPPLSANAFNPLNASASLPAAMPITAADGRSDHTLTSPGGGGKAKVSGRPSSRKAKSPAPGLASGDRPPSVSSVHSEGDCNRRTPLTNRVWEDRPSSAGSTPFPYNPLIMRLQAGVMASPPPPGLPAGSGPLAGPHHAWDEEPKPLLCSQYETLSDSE

[5] = biological target: DNA (cytosine-5)-methyltransferase 1 (Homo sapiens, UniProt P26358); assay: Inhibition of human DNMT1 enzyme using polydeoxy-inosine polydeoxy-cytosine DNA as substrate incubated for 15 mins in presence of SAM by TR-FRET assay
NCI-H929 = assay: Antiproliferative activity against human NCI-H929 cells assessed as inhibition of cell proliferation measured up to 72 hrs by CellTiter96 Aqueous one reagent based assay; assay type: functional; settings: NCI-H929, 72 h, time hrs <=72
[6] = biological target: T2, Histone-lysine N-methyltransferase EHMT2 (Homo sapiens, UniProt Q96KQ7); assay: Inhibition of human G9a enzyme using histone monomethyl-H3K9 peptide as substrate incubated for 1 hr in presence of SAM by TR-FRET assay
T2 sequence (Q96KQ7 whole entry): T1 sequence (whole entry)

MM1.S [7] = assay: Antiproliferative activity against human MM1.S cells assessed as inhibition of cell proliferation measured up to 72 hrs by CellTiter96 Aqueous one reagent based assay; assay type: functional
THLE-2 = assay: Cytotoxicity against human THLE-2 cells assessed as decrease in cell viability measured after 72 hrs by Vialight-plus cell proliferation assay; assay type: cell-based; settings: thle-2, 72 h
In short: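 Human THLE-2 cells exposed to compound for 72 h. Cytotoxicity reported as LC50 and pLC50, averaged from at least two independent experiments on different days.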

CYP2C19 = CYP2C19 (Homo sapiens, UniProt P33261); assay: Inhibition of CYP2C19 in human liver microsomes at 10 uM incubated for 10 mins in presence of NADPH by LC-MS/MS analysis relative to control; assay type: ADME
Chain of CYP2C19 (P33261 whole entry): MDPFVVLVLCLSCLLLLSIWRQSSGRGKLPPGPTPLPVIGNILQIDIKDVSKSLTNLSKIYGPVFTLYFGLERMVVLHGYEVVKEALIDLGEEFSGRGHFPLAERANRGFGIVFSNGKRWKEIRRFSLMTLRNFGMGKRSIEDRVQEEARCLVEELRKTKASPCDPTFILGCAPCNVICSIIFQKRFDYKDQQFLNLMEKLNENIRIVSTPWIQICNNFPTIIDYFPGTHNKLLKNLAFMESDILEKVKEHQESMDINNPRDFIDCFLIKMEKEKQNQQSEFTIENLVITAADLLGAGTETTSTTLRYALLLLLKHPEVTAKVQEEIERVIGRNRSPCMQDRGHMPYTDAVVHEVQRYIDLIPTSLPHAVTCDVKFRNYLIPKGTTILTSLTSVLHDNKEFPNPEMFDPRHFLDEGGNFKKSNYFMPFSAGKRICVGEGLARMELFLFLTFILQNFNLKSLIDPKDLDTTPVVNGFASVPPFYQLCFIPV

[8] = Stability of the compound in mouse pooled hepatocytes assessed as parent compound remaining incubated for 60 mins; assay type: ADME, cell-based, Hepatocyte; settings: read-out: Stabilty
CYP2D6 = CYP2D6 (Homo sapiens, UniProt P10635); assay: Inhibition of CYP2D6 in human liver microsomes at 10 uM incubated for 10 mins in presence of NADPH by LC-MS/MS analysis relative to control; assay type: ADME
Chain of CYP2D6 (P10635 whole entry): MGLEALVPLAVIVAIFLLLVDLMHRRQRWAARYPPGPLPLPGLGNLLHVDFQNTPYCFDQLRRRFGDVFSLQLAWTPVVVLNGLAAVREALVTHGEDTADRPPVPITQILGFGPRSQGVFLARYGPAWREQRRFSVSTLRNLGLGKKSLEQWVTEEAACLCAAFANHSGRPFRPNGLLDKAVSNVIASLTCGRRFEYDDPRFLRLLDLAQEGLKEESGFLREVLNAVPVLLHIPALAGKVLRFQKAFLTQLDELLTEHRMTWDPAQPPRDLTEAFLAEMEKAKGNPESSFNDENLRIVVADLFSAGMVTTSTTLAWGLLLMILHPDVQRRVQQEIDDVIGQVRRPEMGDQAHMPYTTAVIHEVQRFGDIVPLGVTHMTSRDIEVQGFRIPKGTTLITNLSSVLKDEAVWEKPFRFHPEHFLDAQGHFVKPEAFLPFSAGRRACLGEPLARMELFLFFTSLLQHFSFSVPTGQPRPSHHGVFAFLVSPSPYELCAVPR

MM1.S [9] = assay: Induction of DNA hypomethylation in human MM1.S cells assessed as CPG hypomethylation at position 4 at 10 nM measured after 5 days relative to control; assay type: cell-based; settings: time 5.0 day
In short: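 MM1.S cells dosed every day for 5 days at 2 μM or 10 nM. DNA methylation at CpGs of the POU4F2 promoter read by pyrosequencing; run in duplicate.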

[10] = Intrinsic clearance in human pooled hepatocytes; assay type: ADME, cell-based, Hepatocyte; settings: read-out: CLH
[11] = AUC (0 to 24 hrs) in BALB/c RAG2-/- gammaC-/- mouse at 10 mg/kg, ip using 80% saline 10% Tween20 and 10% DMSO formulation measured up to 24 hrs by UPLC-triple quadrupole MS analysis; assay type: ADME, organism-based; parameters: route intraperitoneal, dose 10 mg/kg, time <=24; settings: in vivo
[12] = time hrs <=72, read-out: pGI50 (converted)

| Compound | IC50 (Histone deacetylase 1) | inhibition [1] | GI50 [2] | inhibition [3] | GI50 (JJN-3) | IC50 [4] | IC50 [5] | GI50 (NCI-H929) | IC50 [6] | GI50 (MM1.S [7]; time hrs <=72, read-out: GI50) | GI50 (MM1.S [7]; [12]) | LC50 (THLE-2) | pLC50 (THLE-2) | inhibition at 10 min, 10 µM (CYP2C19) | remaining at 1 h [8] | inhibition at 10 min, 10 µM (CYP2D6) | Activity (MM1.S [9]) | CLint scaled [10] | AUC(0-t) [11] |
| --- | --- | --- | --- | --- | --- | --- | --- | --- | --- | --- | --- | --- | --- | --- | --- | --- | --- | --- | --- |
| COc1cc2c(NCC3CCN(c4ncc(C(=O)NO)cn4)CC3)cc(-c3ccc(C)o3)nc2cc1OCCCN1CCCC1 | 3 nM | Active | 1300 nM | Active | 6040 nM | 5 nM | 1160 nM | 981 nM | 269 nM | 2080 nM | 2090 nM | 10900 nM | 4.96 | – | – | – | – | – | – |
| COc1cc2nc(-c3ccc(C)o3)cc(NCC3CCN(c4ncc(C(=O)NO)cn4)CC3)c2cc1OC | 7 nM | – | 547 nM | – | 482 nM | 18 nM | – | 103 nM | > 10000 nM | 32 nM | 31.6 nM | 794 nM | 6.1 | 5.6% | 14.3% | 10.8% | 10% | 54.2 mL/min/kg | 0.916 µM·h |
